Key:
Assay type in all cases: cell-based
[1] = target: T1, Ras guanyl-releasing protein 3 (Homo sapiens, UniProt Q8IV61); assay: Activation of GFP-tagged RasGRP3 (unknown origin) expressed in human LNCAP cells after 30 mins by immunoblot method
T1 sequence (Q8IV61 whole entry): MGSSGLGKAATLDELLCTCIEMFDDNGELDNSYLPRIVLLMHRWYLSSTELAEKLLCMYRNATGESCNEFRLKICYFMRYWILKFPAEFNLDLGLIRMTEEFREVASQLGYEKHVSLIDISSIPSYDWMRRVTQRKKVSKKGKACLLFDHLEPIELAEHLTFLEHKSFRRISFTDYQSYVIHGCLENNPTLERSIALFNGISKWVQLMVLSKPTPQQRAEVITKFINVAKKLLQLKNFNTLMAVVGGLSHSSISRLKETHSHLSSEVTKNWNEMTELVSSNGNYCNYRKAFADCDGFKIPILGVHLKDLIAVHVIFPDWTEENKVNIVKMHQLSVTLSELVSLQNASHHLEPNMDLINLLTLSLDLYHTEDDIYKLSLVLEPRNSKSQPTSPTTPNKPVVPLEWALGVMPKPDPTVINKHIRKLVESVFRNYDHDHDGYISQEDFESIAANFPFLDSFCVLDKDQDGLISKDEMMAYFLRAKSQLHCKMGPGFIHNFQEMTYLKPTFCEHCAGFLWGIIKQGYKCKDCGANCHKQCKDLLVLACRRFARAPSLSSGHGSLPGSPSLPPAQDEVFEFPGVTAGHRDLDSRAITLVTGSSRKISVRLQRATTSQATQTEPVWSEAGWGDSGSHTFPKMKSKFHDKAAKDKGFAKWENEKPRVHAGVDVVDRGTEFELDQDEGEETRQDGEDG
Procedure, shortened: (§1)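 Cells expressing GFP-RasGRP1/3 (HEK293 or LNCaP, 48 h after plating, transfected; expression checked by fluorescence 24-48 h later) or Ramos with endogenous RasGRP3 treated with half-log increasing concentrations (max 10 µM), 1000 nM PMA or DMSO, 37 °C, 30 min, 5% CO2. RasGTP by Raf1 RBD bead pulldown and anti-Pan-Ras immunoblot; pERK by western blot. Band intensities normalized to 1000 nM PMA; EC50 from n = 3.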

[2] = target: T1, Ras guanyl-releasing protein 3; assay: Activation of RasGRP3 in human Ramos cells assessed as ERK1/2 phosphorylation after 30 mins by immunoblot method; procedure, shortened: as §1
Homo sapiens [3] = species: Homo sapiens; assay: Selectivity ratio of EC50 for PKCdelta (unknown origin) expressed in HEK293 cells harboring GFP-tagged RasGRP3 to EC50 for GFP-tagged RasGRP3 (unknown origin) expressed in HEK293 cells
Procedure, shortened: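 One EC50 comes from PKCδ S299 phosphorylation on immunoblot, the other from Ras-GTP pulled down on Raf1-RBD. Both signals normalised to 1000 nM PMA. EC50s above 10 µM are extrapolated.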

Homo sapiens [4] = species: Homo sapiens; assay: Selectivity ratio of EC50 for PKCdelta (unknown origin) expressed in human LNCAP cells harboring GFP-tagged RasGRP1 to EC50 for GFP-tagged RasGRP1 (unknown origin) expressed in human LNCAP cells
Homo sapiens [5] = species: Homo sapiens; assay: Selectivity ratio of EC50 for PKCdelta (unknown origin) expressed in human LNCAP cells harboring GFP-tagged RasGRP3 to EC50 for GFP-tagged RasGRP3 (unknown origin) expressed in human LNCAP cells
Homo sapiens [6] = species: Homo sapiens; assay: Selectivity ratio of EC50 for PKCdelta (unknown origin) expressed in HEK293 cells harboring GFP-tagged RasGRP1 to EC50 for GFP-tagged RasGRP1 (unknown origin) expressed in HEK293 cells assessed as ERK1/2 phosphorylation

Work on Cn1cc(/C=C2\CC(CO)(COC(=O)C(C)(C)C)OC2=O)c2ccccc21 (stereo unspecified) yielded an EC50 [1] of 0.64 µM, an EC50 [2] of 6.09 µM and a Ratio EC50 (Homo sapiens [3]) of 9.2. It also gave a Ratio EC50 (Homo sapiens [4]) of 8.3, a Ratio EC50 (Homo sapiens [5]) of 12.9 and a Ratio EC50 (Homo sapiens [6]) of 2.6.
